The source made the active and inactive calls. The rule behind the calls is not given here.
Tests used:
[1] = molecular target: Receptor-interacting serine/threonine-protein kinase 2 (Homo sapiens) (UniProt O43353); assay: Inhibition of human RIPK2 at 1 uM relative to control
[2] = molecular target: Maternal embryonic leucine zipper kinase (Homo sapiens) (UniProt Q14680); assay: Inhibition of human MELK at 1 uM relative to control
[3] = molecular target: T1, cGMP-dependent protein kinase 1 (Homo sapiens) (UniProt Q13976); assay: Inhibition of recombinant human N-terminal His6-tagged full length PKG1alpha expressed in baculovirus infected Sf21 insect cells upto 1 uM relative to control
T1 sequence (whole entry): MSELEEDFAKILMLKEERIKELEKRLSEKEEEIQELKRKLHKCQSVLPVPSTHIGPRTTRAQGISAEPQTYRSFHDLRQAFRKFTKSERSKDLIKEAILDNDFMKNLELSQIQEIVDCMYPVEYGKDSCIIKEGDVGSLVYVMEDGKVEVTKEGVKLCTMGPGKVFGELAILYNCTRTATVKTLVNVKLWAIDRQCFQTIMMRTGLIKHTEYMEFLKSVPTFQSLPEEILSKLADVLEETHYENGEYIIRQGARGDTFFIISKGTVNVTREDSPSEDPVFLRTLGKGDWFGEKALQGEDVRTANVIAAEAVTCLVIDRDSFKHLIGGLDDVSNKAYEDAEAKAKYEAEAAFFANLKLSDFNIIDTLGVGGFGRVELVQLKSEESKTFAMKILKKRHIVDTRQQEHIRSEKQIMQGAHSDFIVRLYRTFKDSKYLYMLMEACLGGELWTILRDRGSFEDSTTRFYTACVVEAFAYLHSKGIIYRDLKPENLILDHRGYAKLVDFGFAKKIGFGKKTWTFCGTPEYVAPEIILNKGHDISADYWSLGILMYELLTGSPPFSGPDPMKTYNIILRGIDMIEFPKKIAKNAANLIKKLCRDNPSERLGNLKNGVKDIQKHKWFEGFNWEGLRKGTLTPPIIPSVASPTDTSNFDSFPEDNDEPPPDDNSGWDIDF

[4] = molecular target: T1, cGMP-dependent protein kinase 1 (Homo sapiens); assay: Inhibition of recombinant human N-terminal His6-tagged full length PKG1beta expressed in baculovirus infected Sf21 insect cells upto 1 uM relative to control
HepG2 = assay: Cytotoxicity against human HepG2 cells assessed as reduction cell viability incubated for 48 hrs by CellTiter-Glo luminescent cell viability assay; type: cell-based; details: hepg2, 48 h
How it was run: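 HepG2 human liver-derived cells exposed to compound for 48 h in an in vitro viability assay. […]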

Chain of Maternal embryonic leucine zipper kinase (Homo sapiens) (Q14680 whole entry, looked up): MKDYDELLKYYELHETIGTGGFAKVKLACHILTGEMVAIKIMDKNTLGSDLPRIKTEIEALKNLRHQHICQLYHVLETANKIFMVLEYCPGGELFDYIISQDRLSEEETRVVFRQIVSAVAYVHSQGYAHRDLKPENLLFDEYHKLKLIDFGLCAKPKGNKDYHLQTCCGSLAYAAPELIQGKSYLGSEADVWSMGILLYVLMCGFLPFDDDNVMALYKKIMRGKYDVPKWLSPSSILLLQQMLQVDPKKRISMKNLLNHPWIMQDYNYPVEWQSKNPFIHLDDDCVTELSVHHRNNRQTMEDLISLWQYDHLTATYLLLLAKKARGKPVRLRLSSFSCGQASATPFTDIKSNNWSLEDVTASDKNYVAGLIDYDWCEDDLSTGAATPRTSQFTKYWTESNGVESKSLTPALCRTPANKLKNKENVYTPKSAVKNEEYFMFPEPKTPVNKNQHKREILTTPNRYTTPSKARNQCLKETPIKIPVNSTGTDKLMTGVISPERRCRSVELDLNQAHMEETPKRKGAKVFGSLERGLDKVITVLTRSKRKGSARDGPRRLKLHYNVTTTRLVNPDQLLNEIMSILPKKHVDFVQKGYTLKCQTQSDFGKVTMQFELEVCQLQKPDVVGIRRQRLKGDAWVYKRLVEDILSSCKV
Chain of Receptor-interacting serine/threonine-protein kinase 2 (Homo sapiens) (O43353 whole entry): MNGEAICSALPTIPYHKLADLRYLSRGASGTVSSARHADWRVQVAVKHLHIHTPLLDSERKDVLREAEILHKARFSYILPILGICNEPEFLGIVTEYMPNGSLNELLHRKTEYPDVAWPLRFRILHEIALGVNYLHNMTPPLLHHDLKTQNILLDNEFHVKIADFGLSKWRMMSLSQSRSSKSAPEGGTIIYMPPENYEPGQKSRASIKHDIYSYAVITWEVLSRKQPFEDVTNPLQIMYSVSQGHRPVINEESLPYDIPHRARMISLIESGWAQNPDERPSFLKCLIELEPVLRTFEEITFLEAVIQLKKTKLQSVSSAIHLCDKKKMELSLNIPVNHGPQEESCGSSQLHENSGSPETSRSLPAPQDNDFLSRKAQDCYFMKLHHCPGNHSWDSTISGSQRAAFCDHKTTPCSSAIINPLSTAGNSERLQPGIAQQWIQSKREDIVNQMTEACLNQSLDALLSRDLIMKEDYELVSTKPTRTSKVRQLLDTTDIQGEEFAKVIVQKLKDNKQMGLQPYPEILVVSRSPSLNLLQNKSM

Structure (SMILES)	inhibition [1]	inhibition [2]	inhibition [3]	inhibition [4]	Activity (HepG2)
CN(C)Cc1ccn2c(-c3ccnc(Nc4ccc(N5CCNCC5)cc4)n3)c(C3CC3)nc2c1	50 to 90%	> 90%	–	–	–
CN(C)Cc1ccn2c(-c3ccnc(N)n3)c(-c3ccc(F)cc3)nc2c1	50 to 90%	> 90%	inactive	inactive	–
CN1CCN(c2ccc3nc(-c4ccc(F)cc4)c(-c4ccnc(N)n4)n3c2)CC1	–	–	–	–	Toxic
CNc1nccc(-c2c(-c3ccc(F)cc3)nc3cc(NCCN(C)C)ccn23)n1	50 to 90%	50 to 90%	inactive	inactive	–
CN1CCN(c2ccn3c(-c4ccnc(N)n4)c(-c4ccc(F)cc4)nc3c2)CC1	–	–	–	–	Non-Toxic
